Results taken from ChEMBL document CHEMBL1123860, “C1- and C3-methyl-substituted derivatives of 7-hydroxy-2-(di-n-propylamino)tetralin: activities at central dopamine receptors” (1987).
“And” between values parts separate entries of the source, which are not always exact repeats. Equal values may be shown once. The source made the active and inactive calls. No cut-off for these calls is given here.

Key:
Rattus norvegicus [1] = species on record: Rattus norvegicus; assay: Effect on half-maximal decrease of DOPA formation in rat limbic regions; type: functional; settings: Limbic system
Rattus norvegicus [2] = species on record: Rattus norvegicus; assay: Effect on half-maximal decrease of DOPA formation in rat limbic regions; In active (no significant effect […]); type: functional; settings: Limbic system
Rattus norvegicus [3] = species on record: Rattus norvegicus; assay: Effect on half-maximal decrease of DOPA formation in rat striatal regions; type: functional
Rattus norvegicus [4] = species on record: Rattus norvegicus; assay: Effect on half-maximal decrease of DOPA formation in rat striatal regions; In active (no significant effect […]); type: functional, organism-based
Rattus norvegicus [5] = species on record: Rattus norvegicus; assay: Tested for locomotor activity by measuring accumulated counts/30 min in reserpine-pretreated rats; type: functional
Outline: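 Rats given reserpine 5 mg/kg sc 18 h beforehand, then test drug sc immediately before the session. Motor activity recorded by photocell motility meter as accumulated counts over 30 min, mean ± SEM (n = 3–4). Reserpine controls were used; Student's t test. Injection volume 5 mL/kg at roughly neutral pH.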

Rattus norvegicus [6] = species on record: Rattus norvegicus; assay: Tested for locomotor activity by measuring accumulated counts/30 min in reserpine-non-pretreated rats; type: functional
Outline: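 Nonpretreated rats were injected with test drug 5 min before a photocell motility session, and counts were accumulated over 30 min. Activity expressed as percent of saline controls, mean ± SEM (n = 3–5), compared by Student's t test. Injections were 5 mL/kg at approximately neutral pH.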

Rattus norvegicus [7] = assay: Effect on half-maximal decrease of DOPA formation in rat limbic regions; In active (no significant decrease at […] sc); type: functional, organism-based; settings: Limbic system

| SMILES | ED50 (Rattus norvegicus [1]) [µmol/kg] | ED50 (Rattus norvegicus [2]) | ED50 (Rattus norvegicus [3]) [µmol/kg] | ED50 (Rattus norvegicus [4]) | No. of counts (Rattus norvegicus [5]) | No. of counts (Rattus norvegicus [6]) | ED50 (Rattus norvegicus [7]) | ED50 (Rattus norvegicus [2]; ip) [µmol/kg] |
| --- | --- | --- | --- | --- | --- | --- | --- | --- |
| CCCN(CCC)[C@H]1Cc2cc(O)ccc2C[C@H]1C | 11 | inactive | 7.5 | inactive | 331 counts/30 min | 119% | – | – |
| CCCN(CCC)[C@H]1Cc2cc(O)ccc2C[C@@H]1C | – | inactive | – | inactive | 35 counts/30 min | 89% | – | – |
| CCCN(CCC)[C@H]1Cc2cc(OC)ccc2CC1C (stereo partly specified) | – | inactive | – | inactive | – | 96% | – | – |
| CCCN(CCC)[C@@H]1CCc2ccc(O)cc2C1 | 0.01 | – | 0.01 | – | 46 counts/30 min | – | – | – |
| CCCN[C@H]1Cc2cc(OC)ccc2CC1C (stereo partly specified) | – | inactive | – | inactive | – | 128% | – | – |
| CCCN(CCC)[C@@H]1CCc2ccc(OC)cc2C1C (single isomer, unassigned; 5) [listing 1 of 2 here] | – | – | – | – | 4 counts/30 min | 109% and 92% | – | – |
| CCCN(CCC)[C@@H]1CCc2ccc(OC)cc2C1C (single isomer, unassigned; 5) [listing 2 of 2 here] | – | inactive | – | inactive | – | – | inactive | – |
| CCCN(CCC)[C@@H]1CCc2ccc(O)cc2C1C (single isomer, unassigned; 6) [listing 1 of 2 here] | – | – | – | – | 14 counts/30 min and 17 counts/30 min | 126% and 136% | – | – |
| CCCN(CCC)[C@@H]1CCc2ccc(O)cc2C1C (single isomer, unassigned; 6) [listing 2 of 2 here] | – | inactive | – | inactive | – | – | – | – |
| CCCN(CCC)[C@@H]1CCc2ccc(OC)cc2C1C (single isomer, unassigned; 9) [listing 1 of 2 here] | – | – | 1.3 | – | – | 38% and 28% | – | 0.9 |
| CCCN(CCC)[C@@H]1CCc2ccc(OC)cc2C1C (single isomer, unassigned; 9) [listing 2 of 2 here] | – | inactive | – | inactive | – | – | – | – |
| CCCN(CCC)[C@@H]1CCc2ccc(O)cc2C1C (single isomer, unassigned; 10) [listing 1 of 2 here] | – | – | – | – | 50 counts/30 min and 20 counts/30 min | – | – | – |
| CCCN(CCC)[C@@H]1CCc2ccc(O)cc2C1C (single isomer, unassigned; 10) [listing 2 of 2 here] | – | inactive | – | inactive | – | – | – | – |
| CCCN[C@@H]1CCc2ccc(O)cc2C1C (single isomer, unassigned; (+)) | 1.4 | – | 1.2 | – | 59 counts/30 min | – | – | – |
| CCCN[C@@H]1CCc2ccc(O)cc2C1C (single isomer, unassigned; (-)) [listing 1 of 2 here] | – | – | – | – | 8 counts/30 min | – | – | – |
| CCCN[C@@H]1CCc2ccc(O)cc2C1C (single isomer, unassigned; (-)) [listing 2 of 2 here] | – | inactive | – | inactive | – | – | – | – |
| CN1CCc2cccc3c2[C@H]1Cc1ccc(O)c(O)c1-3 [APOMORPHINE] | 0.04 | – | 0.04 | – | 366 counts/30 min | 227% | – | – |
| O=C(CCCN1CCC(O)(c2ccc(Cl)cc2)CC1)c1ccc(F)cc1 [HALOPERIDOL] | 0.19 | inactive | 0.19 | inactive | – | 3% | – | – |
